Legend:
Assay type in all cases: functional
Homo sapiens = species: Homo sapiens; test: Antiplatelet activity in human platelet-rich plasma assessed as inhibition of ADP-induced platelet aggregation by aggregometry
Procedure, shortened: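 Human PRP from healthy donors free of aspirin/NSAIDs for at least two weeks, drawn into ACD; PRP spun at 300 g for 10 min, PPP at 2000 g. Compound in 0.5% DMSO preincubated 2 min at 37 °C with stirring (900 rpm). Aggregation induced by 10 μM ADP (final) and followed optically for 5 min.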

Rattus norvegicus [1] = test: Antithrombotic activity in anesthetized Wistar rat model of tail-bleeding assessed as increase in bleeding weight at 10 mg/kg, po administered as single dose measured at 1.5 hrs post dose
Procedure, shortened: (§1)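 Male rats (250–300 g, n = 10 per dose) acclimatized at least 7 days, then dosed by oral gavage. At 1.5 h, anesthetized with 2% pentobarbital i.p. at 50 mg/kg. Tail transected 4 mm from the tip and immersed in saline at 37 °C; bleeding ended when no blood appeared for 30 s. Bleeding time and blood loss weight recorded as mean ± SEM.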

Rattus norvegicus [2] = test: Antithrombotic activity in anesthetized Wistar rat model of tail-bleeding assessed as increase in bleeding weight at 5 mg/kg, po administered as single dose measured at 1.5 hrs post dose; procedure, shortened: as §1
Rattus norvegicus [3] = test: Antithrombotic activity in anesthetized Wistar rat model of tail-bleeding assessed as increase in bleeding time po administered as single dose measured at 1.5 hrs post dose; procedure, shortened: as §1
Rattus norvegicus [4] = test: Antithrombotic activity in anesthetized Wistar rat model of FeCL3-induced carotid artery thrombosis assessed as reduction in thrombus weight po administered as single dose measured at 1.5 hrs post dose
Procedure, shortened: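 Compounds in 0.5% CMC-Na given to Wistar rats as a single oral gavage dose (10 mL/kg). Rats anesthetized with 2% pentobarbital i.p. at 50 mg/kg and kept on a heating pad. At 1.5 h post-dose, filter paper soaked in 20% FeCl3 applied to the isolated left carotid artery for 10 min; thrombus weight recorded. Mean ± SEM, n = 10.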

Rattus norvegicus [5] = test: Antithrombotic activity in anesthetized Wistar rat model of tail-bleeding assessed as increase in bleeding weight at […], po administered as single dose measured at 1.5 hrs post dose
Rattus norvegicus [6] = test: Antithrombotic activity in anesthetized Wistar rat model of tail-bleeding assessed as increase in bleeding weight at 20 mg/kg, po administered as single dose measured at 1.5 hrs post dose; procedure, shortened: as §1

| SMILES | IC50 (Homo sapiens) | further results |
| --- | --- | --- |
| CC(c1ccccc1)S(=O)(=O)NC(=O)C1CCN(c2nc3c(cc2C#N)C(=O)OC3)CC1 (stereo not drawn) | 4.16 µM |  |
| N#Cc1cc2c(nc1N1CCC(C(=O)NS(=O)(=O)Cc3ccccc3)CC1)CNC2=O | > 300 µM |  |
| N#Cc1cc2c(nc1N1CCC(C(=O)NS(=O)(=O)Cc3ccccc3)CC1)CCC(Cl)C2=O (stereo not drawn) | > 300 µM |  |
| CC1OC(=O)c2cc(C#N)c(N3CCC(C(=O)NS(=O)(=O)Cc4ccccc4)CC3)nc21 (stereo not drawn) | > 300 µM |  |
| N#Cc1cc2c(nc1N1CCC(C(=O)NS(=O)(=O)Cc3ccccc3F)CC1)COC2=O | 23.7 µM |  |
| COC(=O)[C@H](c1ccccc1Cl)N1CCc2sccc2C1 [CLOPIDOGREL] |  | Activity (Rattus norvegicus [1]): 1.2 g; Activity (Rattus norvegicus [2]): 0.7 g; ED100 (Rattus norvegicus [3]): 2.36 mg/kg; ED50 (Rattus norvegicus [4]): 7 mg/kg; Activity (Rattus norvegicus [5]): 0.44 g; Activity (Rattus norvegicus [6]): 1.99 g |
| N#Cc1cc2c(nc1N1CCC(C(=O)NS(=O)(=O)Cc3cccc(F)c3)CC1)COC2=O | 70.5 µM |  |
| Cc1ccc(CS(=O)(=O)NC(=O)C2CCN(c3nc4c(cc3C#N)C(=O)OC4)CC2)cc1 | 4.28 µM |  |
| N#Cc1cc2c(nc1N1CCC(F)(C(=O)NS(=O)(=O)Cc3ccc(Cl)cc3)CC1)COC2=O | 37.2 µM |  |
| CC1(C(=O)NS(=O)(=O)Cc2ccc(F)cc2F)CCN(c2nc3c(cc2C#N)C(=O)OC3)CC1 | 8.76 µM |  |
| N#Cc1cc2c(nc1N1CCC(F)(C(=O)NS(=O)(=O)c3ccc(Cl)s3)CC1)COC2=O | 37.1 µM |  |
| N#Cc1cc2c(nc1N1CCC(C(=O)NS(=O)(=O)Cc3ccccc3)CC1)CCCC2=O | 117 µM |  |
| CC1OC(=O)c2cc(C#N)c(N3CCC(C(=O)NS(=O)(=O)c4ccc(Cl)s4)CC3)nc21 (stereo not drawn) | > 300 µM |  |
| CC1(C(=O)NS(=O)(=O)Cc2ccc(F)cc2)CCN(c2nc3c(cc2C#N)C(=O)OC3)CC1 | 35.4 µM |  |
| N#Cc1cc2c(nc1N1CCC(C(=O)NS(=O)(=O)Cc3ccc(F)cc3)CC1)COC2=O | 3.5 µM |  |
| N#Cc1cc2c(nc1N1CCC(C(=O)NS(=O)(=O)Cc3ccc(Cl)cc3)CC1)COC2=O | 4.42 µM |  |
| N#Cc1cc2c(nc1N1CCC(C(=O)NS(=O)(=O)Cc3ccccc3)CC1)CCC(F)C2=O (stereo not drawn) | 255 µM |  |
| CC1OC(=O)c2cc(C#N)c(N3CCC(C(=O)NS(=O)(=O)Cc4ccccc4)C3)nc21 (stereo not drawn) | > 300 µM |  |
